This excerpt belongs to a sample that is enriched for hits.
TRPML3 ag – human TRPML3 channel agonists, primary screen, cell-based, HEK293 TRPML3-YFP, Fluo-8 calcium fluorescence, 3 µM; activation, % at 3 µM; Mucolipin-3 (Homo sapiens), Q8TDD5; AID 1448, 2008; 100% = the carbachol control signal; 220,000 tested, 0.29% active;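 active = activation above its plate's cutoff, the mean activation of the plate's test wells plus 3 SD, cut at about 12% in these data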;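 also: 0% = DMSO only wells and 100% = carbachol wells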
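Test system – HEK293 line with stable expression of human TRPML3-YFP channel · Control set – carbachol 87 µM final as high control (100%), DMSO as low control (0%) · Signal – Fluo-8 calcium dye fluorescence, ex 470-495, em 515-575 nm · Incubation – 1-h 37 °C dye load, 5-s basal, 120-s post-compound reads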
ABCG2 inh – ABCG2 efflux pump inhibitors, primary screen, multiplex with ABCB1, IgMXP3 cells, flow cytometry; 190,000 tested, 0.1% active; Broad substrate specificity ATP-binding cassette transporter ABCG2 (Homo sapiens), Q9UNQ0; JC-1 efflux; inhibition, % at 6.6 µM;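 active = inhibition above 80%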;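 also: 0% = DMSO and 100% = nicardipine control wells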
Target sequence (Q9UNQ0 whole entry, looked up): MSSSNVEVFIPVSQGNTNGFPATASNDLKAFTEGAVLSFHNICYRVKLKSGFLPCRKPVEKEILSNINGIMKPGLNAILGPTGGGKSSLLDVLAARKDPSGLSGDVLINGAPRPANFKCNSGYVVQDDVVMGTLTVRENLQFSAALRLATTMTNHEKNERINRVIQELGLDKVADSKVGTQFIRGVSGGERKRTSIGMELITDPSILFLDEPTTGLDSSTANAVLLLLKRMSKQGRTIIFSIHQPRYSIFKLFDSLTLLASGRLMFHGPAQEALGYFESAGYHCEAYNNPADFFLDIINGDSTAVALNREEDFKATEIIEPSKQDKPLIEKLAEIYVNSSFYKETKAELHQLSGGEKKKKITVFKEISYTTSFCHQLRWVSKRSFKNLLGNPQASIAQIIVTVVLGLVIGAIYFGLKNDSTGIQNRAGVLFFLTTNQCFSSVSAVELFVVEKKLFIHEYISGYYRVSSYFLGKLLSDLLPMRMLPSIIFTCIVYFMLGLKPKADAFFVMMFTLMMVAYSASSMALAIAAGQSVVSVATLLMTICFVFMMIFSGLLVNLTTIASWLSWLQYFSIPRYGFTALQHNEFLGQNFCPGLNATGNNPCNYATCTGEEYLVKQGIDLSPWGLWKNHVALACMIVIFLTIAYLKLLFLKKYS
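Test system: IgMXP3 cells (ABCG2) mixed with DDAO far-red-labelled CCRF-Adr cells (ABCB1). Reagent: JC-1 transporter substrate. Compound dosing: single test compound dose, 6.6 µM final. Times: 10 min compound exposure, 25 °C. Detection: flow cytometry of retained JC-1 fluorescence. Read-out basis: efflux inhibition in percent versus controls. Controls: nicardipine and DMSO wells.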
ABCB1 inh – ABCB1 efflux pump inhibitors, primary screen, cell-based, multiplex, flow cytometry, ABCG2 counter-screen. ATP-dependent translocase ABCB1 (Homo sapiens), P08183. CCRF-Adr cells, JC-1 efflux. inhibition, % at 6.6 µM. 190,000 tested, 0.067% active. AID 1326, 2008; in the data active = inhibition above about 40%;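 also: 0% = vehicle and 100% = reference inhibitor; higher value means more JC-1 retained so stronger ABCB1 efflux block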
ROMK mod – ROMK potassium channel modulators, primary screen, cell-based, thallium flux, MLSMR library. ATP-sensitive inward rectifier potassium channel 1 (Homo sapiens), P48048. 130,000 tested, 2% active. B-score at 10 µM. Tet-inducible ROMK, thallium flux fluorescence; actives lie on both sides. AID 1918, 2009;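 active = signal ratio slope over the read window, or its plate-corrected B-score, at least 3 SD from the plate mean, either direction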;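 also: B-score of the F/F0 ratio slope over 7 to 12 s after thallium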
Calb biofilm kill – clotrimazole potentiators killing C. albicans biofilm, primary screen, 4-compound mixtures; C. albicans biofilm persisters + clotrimazole, fluorescence viability; primary screen in compound mixtures of four per well; inhibition, % at 7.6 µM; 120,000 tested, 0.02% active;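 active = inhibition above 30.3% in the primary screen of four-compound pools, then above 30% when the compound was retested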;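 also: compounds exposed to preformed 24 h biofilms for 48 h; 0% = untreated biofilm control and 100% = clotrimazole plus chlorhexidine kill blank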
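Assay system: C. albicans biofilms / Medium: RPMI/MOPS medium, pH 7.0 / Schedule: biofilm formation 24 h, compound exposure 48 h, 37 °C / Measured by: Alamar Blue fluorescence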
TRPN1 ag – zebrafish TRPN1 channel agonists, primary screen, cell-based, HEK293, calcium fluorescence; AID 1424, 2008; HEK293 zebrafish TRPN1-YFP, Fluo-8 calcium fluorescence; 100% = response to 87 µM carbachol; activation, % at 3 µM; transient receptor potential cation channel N1 (TRPN1/NompC), Danio rerio; 220,000 tested, 0.18% active;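 active = activation above its plate's cutoff, the mean activation of test wells on that plate plus 3 SD, cut at about 19% in these data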;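 also: 0% = DMSO alone and 100% = 87 µM carbachol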
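Assay system: Zebrafish TRPN1-YFP in HEK293 cells | Incubation: Dye loading 1 h at 37 °C, then 30 min room temperature | Measured by: Kinetic Fluo-8 fluorescence, ex 470-495, em 515-575 nm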
ROMK hit retest – ROMK channel modulator hit retest, confirmation, cell-based, thallium flux, duplicate, resupplied hits | fluorescence ratio; stronger effect = lower value | AID 1917, 2009 | 3,000 tested, 54% active | shares compounds with ROMK mod | normalized thallium flux (F/F0 slope) at 10 µM;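 active = Flux at 10 µM at least 3 SD below or above vehicle control mean in one or both replicates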
Numbers without * were called inactive; ? = inconclusive; nt = no result shown.

SMILES	TRPML3 ag	ABCG2 inh	ABCB1 inh	ROMK mod	Calb biofilm kill	TRPN1 ag	ROMK hit retest
CCOC1=C/C(=C/c2c(N)n3nc(-c4ccccc4)sc3nc2=O)C=CC1=O	-0.2	-1.8	-1.2	-3.54*	8.6	0.7	0.0439*
O=C(COc1ccc(F)cc1)Nc1ccc(-n2cnnn2)cc1	0.2	13.7	0.3	nt	nt	0.2	nt
CCOC(=O)c1c2ccc(OCC(=O)NN)cc2n2ccccc12	-0.4	-0.7	-0.4	-2.8*	15.4	-0.1	0.0549*
CCN=C1SC(CC(=O)NCC)C(=O)N1CC (centres undefined)	0.7	0.2	0.3	3.05*	nt	0.0	0.0811
CCN=C1SC(CC(=O)Nc2ccccc2)C(=O)N1CC (centres undefined)	-0.4	2.7	0.4	nt	nt	0.6	nt
O=C(Nc1ccc(S(=O)(=O)Nc2nccs2)cc1)c1cc(-c2ccccc2Cl)nc2ccccc12	0.4	-2.9	-1.2	4.25*	nt	-1.1	0.0882
CN(C)CCNC(=O)c1ccc(Sc2ccc(Br)cc2)c([N+](=O)[O-])c1	2.3	4.5	1.1	-2.77*	20.9	3.0	0.063*
COc1ccc(CC(=O)OCC(=O)NCc2ccccc2Cl)cc1OC	-0.2	2.7	0.7	0.786	6.2	0.0	nt
O=C(COC(=O)c1c2c(nc3ccccc13)CCCC2)Nc1ccc2c(c1)OCO2	-0.8	0.4	0.3	nt	nt	-0.1	0.0751
COc1cc(C)c(Cl)c(C)c1S(=O)(=O)NC1CC(C)(C)NC(C)(C)C1	1.8	0.5	0.3	-2.63*	7.1	2.6	0.0534*
Cc1cccc(C2c3[nH]c4ccccc4c3CCN2C(=O)c2nn(C)c(=O)c3ccccc23)n1 (centres undefined)	0.0	2.9	1.0	-3.98*	0.0	-0.4	0.066*
O=S(=O)(c1ccc(Oc2ccc(Cl)cc2)c(S(=O)(=O)N2CCCCC2)c1)N1CCCCC1	0.9	1.7	0.9	nt	nt	-0.6	0.064*
CCSc1nnc(NC(=O)c2c(-c3ccccc3Cl)noc2C)s1	1.8	19.7	1.0	nt	nt	2.6	nt
Cc1ccc(S(=O)(=O)Nc2nc3ccccc3s2)cc1	0.1	2.5	1.9	-0.0187	nt	-1.3	nt
Cc1ccc(CC(=O)NCc2ccc(F)cc2)cc1	-0.3	3.8	1.2	4.4*	13.0	-1.3	0.0943
Cc1ccc(C(C(=O)Nc2ccc(C(C)C)cc2)N(C)C(=O)c2ccc(=O)[nH]c2)cc1 (centres undefined)	0.1	0.5	0.3	0.0604	-2.7	0.3	nt
CCC(C)N1C(=O)/C(=C/c2c(NCCCOC(C)C)nc3c(C)cccn3c2=O)SC1=S (centres undefined)	2.4	39.1	28.4	nt	nt	2.2	nt
COc1ccc(Cn2nc(-c3ccccc3)c(N3CCCCC3)cc2=O)cc1	-0.7	2.0	1.5	-4.42*	-8.0	-1.8	?
Cc1c(Cl)cccc1NC(=O)CSC(N)=O	0.8	5.7	0.5	-2.64*	15.8	-0.2	0.0751
O=C(c1ccc(C(F)(F)F)cc1)N1CCC(=O)N(C(COCc2ccc(C(F)(F)F)cc2)Cc2ccccc2)CC1 (centres undefined)	0.6	35.9	12.4	-4.08*	16.0	1.3	0.0655*
COc1ncnc2c1NC1=C(S2)C(=NCCC(=O)O)CC(C)(C)C1	0.2	15.8	-1.0	nt	nt	0.8	0.0496*
N#CCCN1CCCc2cc(N=Nc3ccc(C(F)(F)F)cc3)ccc21	-0.1	nt	nt	nt	13.4	-2.2	nt
COc1ccc(Cl)cc1-c1nc(SCC(N)=O)n[nH]1	0.9	nt	nt	nt	14.1	0.9	nt
CCCOc1ccc(C(=O)CCC(=O)OCC(=O)Nc2cc(C)on2)cc1	0.2	0.3	0.1	-1.25	nt	-0.7	nt

Assay outcomes deposited in PubChem BioAssay by several laboratories.
